Results pooled from the literature.
Compare with care: the assays were run in different laboratories.
Target: Tyrosine-protein kinase CSK (CSK, Homo sapiens, UniProt P41240)

| SMILES | observed | mode | method | tested at | quantity | result |
| --- | --- | --- | --- | --- | --- | --- |
| N#CC1(c2ccccn2)CCN(Cc2cc(C(=O)O)c(=O)n3ccccc23)CC1 | cell-free assay | – | competition with immobilised ligand | 1 µM | remaining binding | 100% |
| COc1ncccc1-c1cnn2ccc(N3CCN(C(=O)OC(C)C)CC3)nc12 | binding | – | competition with immobilised ligand | 1 µM | remaining binding | 100% |
| CC(C)(C)c1cc(C=C(C#N)C#N)cc(Br)c1O | enzyme activity | inhibitor | – | 0.5 µM | remaining activity | 106% |
| Cn1cc(-c2cc(F)cc(N3CCn4c(cc5c4CCCC5)C3=O)c2CO)cc(Nc2ccc(N3CCN(C4COC4)CC3)cn2)c1=O | enzyme activity | inhibitor | – | 0.1 µM | inhibition | 12% |
| Nc1ncc(-c2nc(N3CCOCC3)nc(N3CCOCC3)n2)c(C(F)F)n1 | binding | – | competition with immobilised ligand | 10 µM | remaining binding | 73% |
| O=C(NCc1ncc(C(F)(F)F)cc1Cl)c1ccc2c(c1)C1(CCS(=O)(=O)CC1)[C@@H](C1CC1)N2S(=O)(=O)c1ccc(F)cc1 | cell-free assay | – | competition with immobilised ligand | 1 µM | remaining binding | 96% |
| Cn1cc(-c2cccc(N3CCc4c(sc5c4CC(C)(C)C5)C3=O)c2CO)cc(Nc2ccncn2)c1=O | enzyme activity | inhibitor | – | 1 µM | inhibition | 4% |
| O=c1[nH]c2ccccc2n1C1CCN(Cc2ccc(-c3[nH]c4cc5ncnc5cc4nc3-c3ccccc3)cc2)CC1 | enzyme activity | – | – | 0.5 µM | remaining activity | 101% |
| Cc1nn(C)cc1-c1nc2c(N3CCN(Cc4ccc(Cl)cc4)CC3)c(Cl)cnc2[nH]1 | binding | – | competition with immobilised ligand | 1 µM | remaining binding | 100% |
